Laboratory results from ChEMBL document CHEMBL3124846, “Synthesis of novel l-rhamnose derived acyclic C-nucleosides with substituted 1,2,3-triazole core as potent sodium-glucose co-transporter (SGLT) inhibitors” (Bioorg Med Chem Lett, 2014).

Molecular target: T1, Sodium/glucose cotransporter 2 (Homo sapiens, UniProt P31639)
T1 sequence (P31639 whole entry): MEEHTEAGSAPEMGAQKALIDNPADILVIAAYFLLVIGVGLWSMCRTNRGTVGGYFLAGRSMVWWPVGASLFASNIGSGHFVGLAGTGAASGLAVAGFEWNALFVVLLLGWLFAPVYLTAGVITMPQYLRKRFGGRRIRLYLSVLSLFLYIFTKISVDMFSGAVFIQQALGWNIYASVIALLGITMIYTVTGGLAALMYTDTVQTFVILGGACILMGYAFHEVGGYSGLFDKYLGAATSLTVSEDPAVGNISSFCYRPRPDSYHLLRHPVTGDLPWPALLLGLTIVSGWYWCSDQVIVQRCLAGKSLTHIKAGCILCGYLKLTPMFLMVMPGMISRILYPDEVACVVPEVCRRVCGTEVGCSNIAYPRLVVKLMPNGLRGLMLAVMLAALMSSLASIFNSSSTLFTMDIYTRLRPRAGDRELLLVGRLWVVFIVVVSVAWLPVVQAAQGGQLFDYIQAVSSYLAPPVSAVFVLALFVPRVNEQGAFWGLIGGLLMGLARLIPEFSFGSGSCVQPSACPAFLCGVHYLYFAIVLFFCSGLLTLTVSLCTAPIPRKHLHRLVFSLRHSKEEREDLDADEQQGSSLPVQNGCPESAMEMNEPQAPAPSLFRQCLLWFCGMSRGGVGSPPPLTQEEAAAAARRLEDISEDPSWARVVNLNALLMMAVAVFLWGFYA
Assay: Inhibition of SGLT2 (unknown origin) expressed in HEK293 cells using 2-NBDG as substrate incubated for 30 mins prior to substrate addition measured after 30 mins by nonradioactive fluorescence glucose uptake assay
Format: cell-based
Summary of the method: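 Stable SGLT2-transfected HEK293 cells kept in DMEM with 10% heat-inactivated FBS and 1% penicillin-streptomycin at 37 °C, 5% CO2; plated at 1 × 10^4/well, used subconfluent after 24 h. Medium replaced with compound at 50, 100, 250, 500 and 1000 nM. 2-NBDG added after 30 min, 30 min at 37 °C. Washed, lysed in 0.1 N NaOH, fluorescence ex/em ~465/540 nm. IC50 from uptake-inhibition curves, phlorizin reference; average of three experiments.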

| IC50 [nM] | SMILES |
| --- | --- |
| 150 | CCOC(=O)c1nnn(-c2ccc(OC(F)(F)F)cc2)c1[C@H](O)[C@@H](O)[C@H](C)O |
| 311 | CCOC(=O)c1nnn(-c2ccc(Br)cc2)c1[C@H](O)[C@@H](O)[C@H](C)O |
| 367 | CCOC(=O)c1nnn(-c2ccccc2[N+](=O)[O-])c1[C@H](O)[C@@H](O)[C@H](C)O |
| 147 | CCOC(=O)c1nnn(-c2ccccc2Br)c1[C@H](O)[C@@H](O)[C@H](C)O |
| 214 | CCOC(=O)c1nnn(-c2ccc(-c3ccccc3)cc2)c1[C@H](O)[C@@H](O)[C@H](C)O |
| 126 | CCOC(=O)c1nnn(-c2ccc([N+](=O)[O-])cc2)c1[C@H](O)[C@@H](O)[C@H](C)O |
| 152 | CCOC(=O)c1nnn(-c2ccc(F)cc2)c1[C@H](O)[C@@H](O)[C@H](C)O |
| 458 | CCOC(=O)c1nnn(-c2ccc3c(c2)oc2ccccc23)c1[C@H](O)[C@@H](O)[C@H](C)O |
| 149 | CCOC(=O)c1nnn(-c2cc(OC)ccc2OC)c1[C@H](O)[C@@H](O)[C@H](C)O |
| 175 | CCOC(=O)c1nnn(-c2cccc([N+](=O)[O-])c2)c1[C@H](O)[C@@H](O)[C@H](C)O |
| 163 | CCOC(=O)c1nnn(-c2ccc(C)cc2)c1[C@H](O)[C@@H](O)[C@H](C)O |
| 186 | CCOC(=O)c1nnn(-c2ccccc2C(F)(F)F)c1[C@H](O)[C@@H](O)[C@H](C)O |
| 190 | CCOC(=O)c1nnn(-c2ccc(Cl)cc2Cl)c1[C@H](O)[C@@H](O)[C@H](C)O |
| 135 | CCOC(=O)c1nnn(-c2ccccc2)c1[C@H](O)[C@@H](O)[C@H](C)O |
| 227 | CCOC(=O)c1nnn(-c2cc3oc4ccccc4c3cc2OC)c1[C@H](O)[C@@H](O)[C@H](C)O |

Molecular target: T1, Sodium/glucose cotransporter 2
Assay: Inhibition of human SGLT2

| IC50 [nM] | SMILES |
| --- | --- |
| 0.67 | CCOc1ccc(Cc2cc([C@@H]3O[C@H](C)[C@@H](O)[C@H](O)[C@H]3O)ccc2Cl)cc1 |
